Results on 28 compounds are retold here after ChEMBL document CHEMBL4138062, “Pyrazolobenzothiazine-based carbothioamides as new structural leads for the inhibition of monoamine oxidases: design, synthesis, in vitro bioevaluation and molecular docking studies” (Medchemcomm, 2017).

Data set [1] addresses T1, Amine oxidase [flavin-containing] B (Homo sapiens, UniProt P27338).
T1 sequence (P27338 whole entry): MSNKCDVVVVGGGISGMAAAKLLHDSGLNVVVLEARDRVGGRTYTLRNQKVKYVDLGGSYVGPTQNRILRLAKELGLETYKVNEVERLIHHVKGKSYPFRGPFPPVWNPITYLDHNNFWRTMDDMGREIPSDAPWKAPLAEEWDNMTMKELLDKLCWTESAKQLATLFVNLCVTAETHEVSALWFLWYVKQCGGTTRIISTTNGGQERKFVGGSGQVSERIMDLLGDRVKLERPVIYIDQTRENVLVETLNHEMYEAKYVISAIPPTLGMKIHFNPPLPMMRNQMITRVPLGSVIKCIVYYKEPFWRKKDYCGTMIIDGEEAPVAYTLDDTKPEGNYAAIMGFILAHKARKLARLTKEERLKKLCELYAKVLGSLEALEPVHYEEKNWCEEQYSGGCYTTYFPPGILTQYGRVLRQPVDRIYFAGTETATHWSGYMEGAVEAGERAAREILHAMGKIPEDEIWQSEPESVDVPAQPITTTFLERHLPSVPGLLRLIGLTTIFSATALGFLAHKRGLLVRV
The data set can be described thus: Inhibition of human MAOB at 0.1 mM pre-incubated for 10 mins before p-tyramine substrate addition and measured after 10 mins by amplex red reagent-based microplate fluorescence reader analysis. The method, boiled down:
(§1)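 The reaction in 50 mM phosphate buffer (pH 7.4) was preincubated with enzyme and test compound at 37 °C for 10 min. p-Tyramine (3 mM solution) and Amplex Red reagent were then added, and the mix was held at 37 °C for 10 min. Resorufin fluorescence (ex 544, em 590 nm) from H2O2 was read. Percent inhibition was taken at 100 μM final concentration, in triplicate.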

The target in data set [2] is T2, Amine oxidase [flavin-containing] A (Homo sapiens, UniProt P21397).
T2 sequence (P21397 whole entry): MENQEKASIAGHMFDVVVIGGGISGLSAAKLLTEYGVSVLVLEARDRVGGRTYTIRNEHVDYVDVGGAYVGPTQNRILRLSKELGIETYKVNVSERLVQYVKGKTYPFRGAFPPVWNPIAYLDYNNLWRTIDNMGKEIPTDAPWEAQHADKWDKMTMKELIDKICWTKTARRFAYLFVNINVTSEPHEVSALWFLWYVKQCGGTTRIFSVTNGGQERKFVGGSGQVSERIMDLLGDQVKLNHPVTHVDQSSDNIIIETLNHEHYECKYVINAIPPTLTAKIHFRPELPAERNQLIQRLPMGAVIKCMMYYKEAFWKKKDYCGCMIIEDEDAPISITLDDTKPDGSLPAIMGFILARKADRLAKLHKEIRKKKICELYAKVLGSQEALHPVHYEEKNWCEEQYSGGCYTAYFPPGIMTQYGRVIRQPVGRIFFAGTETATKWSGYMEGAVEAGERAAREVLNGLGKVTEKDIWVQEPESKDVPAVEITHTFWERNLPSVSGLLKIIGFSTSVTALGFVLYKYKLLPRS
In words: Inhibition of human MAOA at 0.1 mM pre-incubated for 10 mins before p-tyramine substrate addition and measured after 10 mins by amplex red reagent-based microplate fluorescence reader analysis. Summed up: as §1

Data set [3] concerns the target T2, Amine oxidase [flavin-containing] A. The data set can be described thus: Inhibition of human MAOA pre-incubated for 10 mins before p-tyramine substrate addition and measured after 10 mins by amplex red reagent-based microplate fluorescence reader analysis.
In data set [4] the target is T1, Amine oxidase [flavin-containing] B.

The inhibition is the percentage by which the read-out fell short of the control. A lower inhibition goes with little suppression. For orientation: IC50 means the concentration needed to halve the response being measured. Low readings indicate inhibition by little substance, high ones a need for much substance. With `Cc1ccc(NC(=S)N/N=C/c2ccc(-n3nc4c(c3C)N(C)S(=O)(=O)c3ccccc3-4)cc2)c(C)c1`, the inhibition at 100 µM in data set [1] and in data set [2] was over 50% throughout. Further, the IC50 is 1.13 µM in data set [3] and 110 nM in data set [4].
Take `Cc1c2c(nn1-c1ccc(/C=N/NC(=S)Nc3cccc(F)c3)cc1)-c1ccccc1S(=O)(=O)N2C`: the inhibition at 100 µM in data set [1] and in data set [2] was over 50% in each case. The IC50 is 0.47 µM in data set [3] and 1680 nM in data set [4].
On to `CCc1ccc(NC(=S)N/N=C/c2ccc(-n3nc4c(c3-c3ccccc3)N(C)S(=O)(=O)c3ccccc3-4)cc2)cc1`, for which the inhibition at 100 µM in data set [1] and in data set [2] was over 50% throughout. For the same compound, the IC50 was found to be 8.18 µM in data set [3] and 20 nM in data set [4].
Take `Cc1c2c(nn1-c1ccc(/C=N/NC(=S)Nc3cccc(Cl)c3)cc1)-c1ccccc1S(=O)(=O)N2C`: the inhibition at 100 µM in data set [1] and in data set [2] was over 50% each time. In addition, the IC50 turned out to be 1.11 µM in data set [3] and 2890 nM in data set [4].
On to `Cc1c2c(nn1-c1ccc(/C=N/NC(=S)Nc3ccccc3F)cc1)-c1ccccc1S(=O)(=O)N2C`, for which the inhibition at 100 µM in data set [1] and in data set [2] was over 50% throughout. In addition, the results for the IC50 in data set [3] and in data set [4] were 1.42 µM and 3830 nM, respectively.
As for `Cc1c2c(nn1-c1ccc(/C=N/NC(=S)NCN3CCOCC3)cc1)-c1ccccc1S(=O)(=O)N2C`, the inhibition at 100 µM in data set [1] and in data set [2] was over 50% each time. The IC50 stood at 64.8 µM in data set [3] and 4340 nM in data set [4].
Consider `Cc1ccccc1NC(=S)N/N=C/c1ccc(-n2nc3c(c2C)N(C)S(=O)(=O)c2ccccc2-3)cc1`, for which the inhibition at 100 µM in data set [1] and in data set [2] was over 50% in each case. Further, the IC50 in data set [3] stood at 0.01 µM; in data set [4], 3130 nM.
On to `CN1c2c(nn(-c3ccc(/C=N/NC(=S)Nc4cccc(F)c4)cc3)c2-c2ccccc2)-c2ccccc2S1(=O)=O`, for which the inhibition at 100 µM in data set [1] and in data set [2] was over 50% in each case. Also, the IC50 in data set [3] came to 9.02 µM; in data set [4], 1760 nM.
Take `CN1c2c(nn(-c3ccc(/C=N/NC(=S)NCc4ccccc4)cc3)c2-c2ccccc2)-c2ccccc2S1(=O)=O`: the inhibition at 100 µM in data set [1] and in data set [2] was over 50% throughout. Also, the values for the IC50 in data set [3] and in data set [4] were 10.6 µM and 640 nM, respectively.
`Cc1c2c(nn1-c1ccc(/C=N/NC(=S)NCc3ccccc3)cc1)-c1ccccc1S(=O)(=O)N2C`: the inhibition at 100 µM in data set [1] and in data set [2] was over 50% throughout. For the same compound, the figures for the IC50 in data set [3] and in data set [4] were 76.2 µM and 4720 nM, respectively.
`Cc1c2c(nn1-c1ccc(/C=N/NC(N)=S)cc1)-c1ccccc1S(=O)(=O)N2C`: the inhibition at 100 µM is 36% in data set [1] and over 50% in data set [2]. Moreover, the IC50 in data set [3] is 31.2 µM.
In the case of `CN1c2c(nn(-c3ccc(/C=N/NC(=S)Nc4ccc(Cl)cc4)cc3)c2-c2ccccc2)-c2ccccc2S1(=O)=O`, the inhibition at 100 µM in data set [1] and in data set [2] was over 50% in each case. Moreover, the IC50 in data set [3] amounted to 2.06 µM; in data set [4] it was 3270 nM.
Take `Cc1cccc(C)c1NC(=S)N/N=C/c1ccc(-n2nc3c(c2C)N(C)S(=O)(=O)c2ccccc2-3)cc1`: the “inhibition (INH)” value in data set [1] (100 µM) and in data set [2] (100 µM) was over 50% in each case.
For `CN1c2c(nn(-c3ccc(/C=N/NC(=S)Nc4ccccc4Cl)cc3)c2-c2ccccc2)-c2ccccc2S1(=O)=O`, the inhibition at 100 µM in data set [1] and in data set [2] was over 50% each time. For the same compound, the IC50 was determined as 33.8 µM in data set [3] and 680 nM in data set [4].
Consider `Cc1ccc(NC(=S)N/N=C/c2ccc(-n3nc4c(c3C)N(C)S(=O)(=O)c3ccccc3-4)cc2)cc1`, for which the inhibition at 100 µM in data set [1] and in data set [2] was over 50% throughout. Also, the IC50 was 0.003 µM in data set [3] and 29500 nM in data set [4].
As to `Cc1c2c(nn1-c1ccc(/C=N/NC(=S)Nc3ccc(Cl)cc3)cc1)-c1ccccc1S(=O)(=O)N2C`, the inhibition at 100 µM in data set [1] and in data set [2] was over 50% throughout. Moreover, the figures for the IC50 in data set [3] and in data set [4] were 3.49 µM and 430 nM, respectively.
As for `Cc1ccc(NC(=S)N/N=C/c2ccc(-n3nc4c(c3-c3ccccc3)N(C)S(=O)(=O)c3ccccc3-4)cc2)c(C)c1`, the inhibition at 100 µM in data set [1] and in data set [2] was over 50% in each case. Besides, the IC50 worked out at 9.15 µM in data set [3] and 750 nM in data set [4].
On to `Cc1c2c(nn1-c1ccc(/C=N/NC(=S)Nc3ccccc3Cl)cc1)-c1ccccc1S(=O)(=O)N2C`, for which the inhibition at 100 µM in data set [1] and in data set [2] was over 50% throughout. For the same compound, the results for the IC50 in data set [3] and in data set [4] were 4.06 µM and 6210 nM, respectively.
As to `CN1c2c(nn(-c3ccc(/C=N/NC(=S)Nc4ccccc4)cc3)c2-c2ccccc2)-c2ccccc2S1(=O)=O`, the inhibition at 100 µM in data set [1] and in data set [2] was over 50% each time. Further, the values for the IC50 in data set [3] and in data set [4] were 27.2 µM and 2490 nM, respectively.
Take `Cc1cccc(C)c1NC(=S)N/N=C/c1ccc(-n2nc3c(c2-c2ccccc2)N(C)S(=O)(=O)c2ccccc2-3)cc1`: the inhibition at 100 µM in data set [1] and in data set [2] was over 50% each time. The IC50 in data set [3] was determined as 65.7 µM; in data set [4] it was 770 nM.
Turning to `Cc1c2c(nn1-c1ccc(/C=N/NC(=S)Nc3ccccc3)cc1)-c1ccccc1S(=O)(=O)N2C`, the inhibition at 100 µM in data set [1] and in data set [2] was over 50% each time. Moreover, the IC50 in data set [3] was found to be 3.69 µM; in data set [4], 4150 nM.
`CN1c2c(nn(-c3ccc(/C=N/NC(=S)Nc4ccc(F)cc4)cc3)c2-c2ccccc2)-c2ccccc2S1(=O)=O`: the inhibition at 100 µM in data set [1] and in data set [2] was over 50% each time. Further, the IC50 was 2.33 µM in data set [3] and 6990 nM in data set [4].
For the compound `Cc1c2c(nn1-c1ccc(/C=N/NC(=S)Nc3ccc(F)cc3)cc1)-c1ccccc1S(=O)(=O)N2C`, the figures for the inhibition at 100 µM in data set [1] and in data set [2] were 41% and over 50%, respectively. In addition, inhibition in data set [3] was half-maximal at 30.2 µM (IC50).
For the compound `CN1c2c(nn(-c3ccc(/C=N/NC(=S)Nc4cccc(Cl)c4)cc3)c2-c2ccccc2)-c2ccccc2S1(=O)=O`, the inhibition at 100 µM in data set [1] and in data set [2] was over 50% in each case. In addition, the IC50 in data set [3] was 7.73 µM; in data set [4], 20900 nM.
For the compound `CN1c2c(nn(-c3ccc(/C=N/NC(N)=S)cc3)c2-c2ccccc2)-c2ccccc2S1(=O)=O`, the inhibition at 100 µM in data set [1] and in data set [2] was over 50% each time. In addition, the results for the half-maximal inhibitory concentration (IC50) in data set [3] and in data set [4] were 0.97 µM and 2390 nM, respectively.
Consider `CN1c2c(nn(-c3ccc(/C=N/NC(=S)Nc4ccccc4F)cc3)c2-c2ccccc2)-c2ccccc2S1(=O)=O`, for which the inhibition at 100 µM is 19% in data set [1] and over 50% in data set [2]. For the same compound, in data set [3], the IC50 was determined as 0.54 µM.
In the case of `CN1c2c(nn(-c3ccc(/C=N/NC(=S)NCN4CCOCC4)cc3)c2-c2ccccc2)-c2ccccc2S1(=O)=O`, the inhibition at 100 µM in data set [1] and in data set [2] was over 50% in each case. The IC50 in data set [3] turned out to be 3.07 µM; in data set [4], 2990 nM.
As to `CCc1ccc(NC(=S)N/N=C/c2ccc(-n3nc4c(c3C)N(C)S(=O)(=O)c3ccccc3-4)cc2)cc1`, the inhibition at 100 µM in data set [1] and in data set [2] was over 50% in each case. Besides, the IC50 in data set [3] was determined as 1.77 µM; in data set [4] it was 2910 nM.
